# Data published in ChEMBL document CHEMBL3120102, “Structure-based design, synthesis and biological evaluation of novel anthra[1,2-d]imidazole-6,11-dione homologues as potential antitumor agents” (2013).
# Assays:
# Type in all cases: functional
# T47D = assay: Cytotoxicity against human T47D cells assessed as growth inhibition after 48 hrs by SRB assay
# Outline: (§1)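 NCI 60-cell-line screen, two stages. Five-dose testing at […]. Cellular protein measured by sulforhodamine B colorimetry after 48 h drug exposure. A time-zero control and drug-free plates are used to derive GI50, TGI and LC50 from dose-response curves plotted as log10 concentration per cell line.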
# [1] = (§2) Cytotoxicity against human Hs578T cells assessed as growth inhibition after 48 hrs by SRB assay; details: Hs-578T
# Outline: (§3)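 NCI 60-cell-line five-dose screen at […]. Drug exposure was 48 h, followed by sulforhodamine B protein staining. GI50, TGI and LC50 were calculated against a time-zero control and untreated plates, with dose–response curves plotted from log10 concentration.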
# Hs-578T = assay: as §2; outline: as §3
# MDA-MB-231 = assay: Cytotoxicity against human MDA-MB-231 cells assessed as growth inhibition after 48 hrs by SRB assay
# Outline: (§4)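 NCI 60-cell-line screen, five-dose stage: each cell line exposed for 48 h to five concentrations spanning five log steps; cellular protein measured by sulforhodamine B colorimetry. A time-zero cell control and plates without drug are used to derive GI50, TGI and LC50 from log-concentration dose-response curves.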
# MCF7 = assay: Cytotoxicity against human MCF7 cells assessed as growth inhibition after 48 hrs by SRB assay; outline: as §4
# TK-10 = assay: Cytotoxicity against human TK10 cells assessed as growth inhibition after 48 hrs by SRB assay; outline: as §1
# SK-OV-3 = assay: Cytotoxicity against human SKOV3 cells assessed as growth inhibition after 48 hrs by SRB assay; outline: as §4
# OVCAR-8 = assay: Cytotoxicity against human OVCAR8 cells assessed as growth inhibition after 48 hrs by SRB assay; outline: as §4
# UACC-62 = assay: Cytotoxicity against human UACC62 cells assessed as growth inhibition after 48 hrs by SRB assay; outline: as §1
# [2] = (§5) Cytotoxicity against human UACC257 cells assessed as growth inhibition after 48 hrs by SRB assay; details: UACC-257, 48 h; outline: as §1
# UACC-257 = assay: as §5; outline: as §1
# SK-MEL-5 = assay: Cytotoxicity against human SK-MEL-5 cells assessed as growth inhibition after 48 hrs by SRB assay; outline: as §4
# M14 = assay: Cytotoxicity against human M14 cells assessed as growth inhibition after 48 hrs by SRB assay; outline: as §3
# SNB-75 = assay: Cytotoxicity against human SNB75 cells assessed as growth inhibition after 48 hrs by SRB assay; outline: as §1
# SNB-19 = assay: Cytotoxicity against human SNB19 cells assessed as growth inhibition after 48 hrs by SRB assay; outline: as §1
# SF-295 = assay: Cytotoxicity against human SF295 cells assessed as growth inhibition after 48 hrs by SRB assay; outline: as §4
# SF-268 = assay: Cytotoxicity against human SF268 cells assessed as growth inhibition after 48 hrs by SRB assay; outline: as §4
# SW-620 = assay: Cytotoxicity against human SW620 cells assessed as growth inhibition after 48 hrs by SRB assay; outline: as §1
# KM12 = assay: Cytotoxicity against human KM12 cells assessed as growth inhibition after 48 hrs by SRB assay; outline: as §3
# HCT-116 = assay: Cytotoxicity against human HCT116 cells assessed as growth inhibition after 48 hrs by SRB assay; outline: as §3
# NCI-H226 = assay: Cytotoxicity against human NCI-H226 cells assessed as growth inhibition after 48 hrs by SRB assay; outline: as §4
# [3] = (§6) Cytotoxicity against human EKVX cells assessed as growth inhibition after 48 hrs by SRB assay; outline: as §3
# EKVX = assay: as §6; outline: as §3
# RPMI-8226 = assay: Cytotoxicity against human RPMI8226 cells assessed as growth inhibition after 48 hrs by SRB assay; outline: as §4
# MOLT-4 = assay: Cytotoxicity against human MOLT4 cells assessed as growth inhibition after 48 hrs by SRB assay; outline: as §4
# K562 = assay: Cytotoxicity against human K562 cells assessed as growth inhibition after 48 hrs by SRB assay; outline: as §3
# CAKI-1 = assay: Cytotoxicity against human CAKI-1 cells assessed as cell growth at 10 uM after 48 hrs by SRB assay; details: CAKI-1, 48 h, read-out: Activity
# OVCAR-3 = assay: Cytotoxicity against human OVCAR3 cells assessed as cell growth at 10 uM after 48 hrs by SRB assay; details: OVCAR-3, 48 h, read-out: Activity
# Outline: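 First stage of the NCI 60 human tumour cell line screen: a single dose is tested against every line. Cell growth is read as cellular protein by sulforhodamine B colorimetry after 48 h of drug exposure, with reference to a time-zero control and to untreated plates.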
# HT-29 = assay: Cytotoxicity against human HT-29 cells assessed as cell growth at 10 uM after 48 hrs by SRB assay; details: HT-29, 48 h, read-out: Activity
smiles,measurement,setting,value
CCCSc1nc2ccc3c(c2[nH]1)C(=O)c1ccccc1C3=O,GI50,T47D,2.66 µM
same,LC50,T47D,> 100 µM
same,TGI,T47D,> 100 µM
same,growth inhibition (GI),T47D,Dose-dependent effect
same,GI50,[1],3.45 µM
same,TGI,[1],83 µM
same,CC50,[1]; read-out: LC50 (the source's name),> 100 µM
same,growth inhibition (GI),Hs-578T,Dose-dependent effect
same,growth inhibition (GI),MDA-MB-231,Dose-dependent effect
same,GI50,"MDA-MB-231; MDA-MB-231, 48 h",5.14 µM
same,LC50,"MDA-MB-231; MDA-MB-231, 48 h",> 100 µM
same,TGI,"MDA-MB-231; MDA-MB-231, 48 h",> 100 µM
same,growth inhibition (GI),MCF7,Dose-dependent effect
same,GI50,"MCF7; MCF7, 48 h",57 µM
same,LC50 (concentration killing 50% of cells),"MCF7; MCF7, 48 h",> 100 µM
same,TGI,"MCF7; MCF7, 48 h",> 100 µM
same,growth inhibition (GI),TK-10,Dose-dependent effect
same,GI50,"TK-10; TK-10, 48 h",3.25 µM
same,LC50,"TK-10; TK-10, 48 h",> 100 µM
same,TGI,"TK-10; TK-10, 48 h",21.6 µM
same,growth inhibition (GI),SK-OV-3,Dose-dependent effect
same,GI50,"SK-OV-3; SK-OV-3, 48 h",3.22 µM
same,LC50 (concentration killing 50% of cells present at time zero),"SK-OV-3; SK-OV-3, 48 h",> 100 µM
same,TGI,"SK-OV-3; SK-OV-3, 48 h",20.5 µM
same,growth inhibition (GI),OVCAR-8,Dose-dependent effect
same,GI50,"OVCAR-8; OVCAR-8, 48 h",3.48 µM
same,LC50,"OVCAR-8; OVCAR-8, 48 h",> 100 µM
same,TGI,"OVCAR-8; OVCAR-8, 48 h",> 100 µM
same,growth inhibition (GI),UACC-62,Dose-dependent effect
same,GI50,"UACC-62; UACC-62, 48 h",5.78 µM
same,LC50,"UACC-62; UACC-62, 48 h",> 100 µM
same,TGI,"UACC-62; UACC-62, 48 h",> 100 µM
same,GI50,[2],> 100 µM
same,LC50,[2],> 100 µM
same,TGI,[2],> 100 µM
same,growth inhibition (GI),UACC-257,Dose-dependent effect
same,growth inhibition (GI),SK-MEL-5,Dose-dependent effect
same,GI50,"SK-MEL-5; SK-MEL-5, 48 h",> 100 µM
same,LC50 (concentration killing 50% of cells relative to time zero),"SK-MEL-5; SK-MEL-5, 48 h",> 100 µM
same,TGI,"SK-MEL-5; SK-MEL-5, 48 h",> 100 µM
same,growth inhibition (GI),M14,Dose-dependent effect
same,GI50,"M14; M14, 48 h",> 100 µM
same,LC50,"M14; M14, 48 h",> 100 µM
same,TGI,"M14; M14, 48 h",> 100 µM
same,growth inhibition (GI),SNB-75,Dose-dependent effect
same,GI50,"SNB-75; SNB-75, 48 h",2.64 µM
same,LC50,"SNB-75; SNB-75, 48 h",98.1 µM
same,TGI,"SNB-75; SNB-75, 48 h",6.43 µM
same,growth inhibition (GI),SNB-19,Dose-dependent effect
same,GI50,"SNB-19; SNB-19, 48 h",9.35 µM
same,LC50,"SNB-19; SNB-19, 48 h",> 100 µM
same,TGI,"SNB-19; SNB-19, 48 h",> 100 µM
same,growth inhibition (GI),SF-295,Dose-dependent effect
same,GI50,"SF-295; SF-295, 48 h",3.19 µM
same,LC50,"SF-295; SF-295, 48 h",> 100 µM
same,TGI,"SF-295; SF-295, 48 h",60.2 µM
same,growth inhibition (GI),SF-268,Dose-dependent effect
same,GI50,"SF-268; SF-268, 48 h",3.71 µM
same,LC50 (concentration killing 50% of cells relative to time zero),"SF-268; SF-268, 48 h",> 100 µM
same,TGI,"SF-268; SF-268, 48 h",> 100 µM
same,growth inhibition (GI),SW-620,Dose-dependent effect
same,GI50,"SW-620; SW-620, 48 h",> 100 µM
same,LC50,"SW-620; SW-620, 48 h",> 100 µM
same,TGI,"SW-620; SW-620, 48 h",> 100 µM
same,growth inhibition (GI),KM12,Dose-dependent effect
same,GI50,"KM12; KM12, 48 h",> 100 µM
same,TGI,"KM12; KM12, 48 h",> 100 µM
same,CC50,"KM12; KM12, 48 h, read-out: LC50 (the source's name)",> 100 µM
same,growth inhibition (GI),HCT-116,Dose-dependent effect
same,GI50,"HCT-116; HCT-116, 48 h",3.06 µM
same,LC50,"HCT-116; HCT-116, 48 h",> 100 µM
same,TGI,"HCT-116; HCT-116, 48 h",> 100 µM
same,growth inhibition (GI),NCI-H226,Dose-dependent effect
same,GI50,"NCI-H226; NCI-H226, 48 h",4.37 µM
same,LC50,"NCI-H226; NCI-H226, 48 h",> 100 µM
same,TGI,"NCI-H226; NCI-H226, 48 h",> 100 µM
same,GI50,[3],64.9 µM
same,LC50,[3],> 100 µM
same,TGI,[3],> 100 µM
same,growth inhibition (GI),EKVX,Dose-dependent effect
same,growth inhibition (GI),RPMI-8226,Dose-dependent effect
same,GI50,"RPMI-8226; RPMI-8226, 48 h",> 100 µM
same,LC50 (concentration causing 50% net cell kill),"RPMI-8226; RPMI-8226, 48 h",> 100 µM
same,TGI,"RPMI-8226; RPMI-8226, 48 h",> 100 µM
same,growth inhibition (GI),MOLT-4,Dose-dependent effect
same,GI50,"MOLT-4; MOLT-4, 48 h",> 100 µM
same,LC50 (50% lethal concentration),"MOLT-4; MOLT-4, 48 h",> 100 µM
same,TGI,"MOLT-4; MOLT-4, 48 h",> 100 µM
same,growth inhibition (GI),K562,Dose-dependent effect
same,GI50,"K562; K562, 48 h",36.4 µM
same,TGI,"K562; K562, 48 h",> 100 µM
same,CC50,"K562; K562, 48 h, read-out: LC50 (the source's name)",> 100 µM
same,growth at 10 µM,CAKI-1,45.5%
same,growth at 10 µM,OVCAR-3,62.7%
same,growth at 10 µM,HT-29,75.1%
